Molecules are shown by their SMILES. Active and inactive are the calls of the source. The calls are words filed in the database; no cut-off is given here.

Data set [1] can be described thus: Inhibition of Escherichia coli Mn-SOD by […] reduction assay. The method in brief:
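Commercial Mn-SOD from Escherichia coli assayed by spectrophotometric NBT-reduction method, in which superoxide reduces NBT.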

Data set [2] can be described thus: Ratio of compound selectivity index to glucantime selectivity index for amastigote form of Leishmania braziliensis MHOM/BR/1975/M2904 infected in J774.2 cells over mouse J774.2 cells. The essentials:
(§1)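 J774.2 macrophages in MEM + 2 mM glutamine + 20% inactivated FCS were infected with stationary-phase promastigotes (10:1) for 24 h at 37 °C, 5% CO2. After washing, compounds were added at […] for 72 h. Amastigote reduction was scored in methanol-fixed, Giemsa-stained preparations; IC50 by regression; triplicates. SI = J774.2 IC50 (72 h flow cytometry)/amastigote IC50; ratio is versus Glucantime SI.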

Data set [3] can be described thus: Ratio of compound selectivity index to glucantime selectivity index for axenic amastigote form of Leishmania braziliensis MHOM/BR/1975/M2904 over mouse J774.2 cells. The method in brief: (§2)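 Axenic amastigotes obtained by 3-day promastigote transformation in supplemented M199 + 10% heat-inactivated FCS, pH 5.4, 37 °C. […] Host toxicity: J774.2, 72 h, PI/FDA flow cytometry. SI = macrophage IC50/axenic amastigote IC50; ratio is compound SI over Glucantime SI.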

The subject of data set [4] is Leishmania braziliensis. Briefly: Antileishmanial activity against amastigote form of Leishmania braziliensis MHOM/BR/1975/M2904 infected in J774.2 cells after 72 hrs by haemocytometric analysis. It counts as functional, cell-based, MHOM/BR/75/M2904. Conditions: Leishmania braziliensis, MHOM/BR/75/M2904, J774.2, 72 h. The essentials:
(§3)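 J774.2 macrophages grown in MEM with 2 mM glutamine and 20% inactivated FCS at 37 °C in 5% CO2. Infected with stationary-phase promastigotes at 10:1 for 24 h, then washed free of non-phagocytosed parasites. Compounds at 1, 10, 25, 50 and 100 for 72 h. Amastigotes counted on methanol-fixed, Giemsa-stained preparations and % reduction taken vs untreated. IC50 by linear regression of Kc values; three separate determinations.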

The test system of data set [5] is Leishmania braziliensis. As to the kind of experiment: Antileishmanial activity against axenic amastigote form of Leishmania braziliensis MHOM/BR/1975/M2904 after 72 hrs by haemocytometric analysis. It counts as functional, MHOM/BR/75/M2904. Conditions: Leishmania braziliensis, MHOM/BR/75/M2904, 72 h. The method in brief:
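Axenic amastigotes made by culturing promastigotes 3 days at 37 °C in M199 with 10% heat-inactivated FCS plus organic acids, amino acids, sucrose, bicarbonate, MES, haemin and gentamicin, pH 5.4. Compound effect counted in a Neubauer haemocytometer chamber. IC50 by linear regression of Kc values at 1, 10, 25, 50 and 100.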

Data set [6] concerns Leishmania braziliensis. As to the kind of experiment: Antileishmanial activity against promastigote form of Leishmania braziliensis MHOM/BR/1975/M2904 after 72 hrs by haemocytometric analysis. It counts as functional. Conditions: MHOM/BR/75/M2904, 72 h. The essentials: (§4)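 Promastigotes grown at 28 °C in MTL medium with 10% inactivated FCS. Compounds in DMSO (0.1%), diluted in culture medium to 100, 50, 25, 10 and 1. Cells counted at 72 h in a Neubauer haemocytometric chamber. IC50 (50% inhibition) by linear regression of Kc values.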

The nature of data set [7]: Ratio of compound selectivity index to glucantime selectivity index for promastigote form of Leishmania infantum MCAN/ES/2001/UCM-10 over mouse J774.2 cells. The method in brief: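 J774.2 toxicity: 72 h at the same concentrations, viability by flow cytometry with propidium iodide/fluorescein diacetate; IC50 by linear regression. SI = macrophage IC50/parasite IC50; ratio is compound SI over Glucantime SI.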

A short description of data set [8]: Selectivity index, ratio of IC50 for mouse J774.2 cells to IC50 for amastigote form of Leishmania infantum MCAN/ES/2001/UCM-10 infected in J774.2 cells. It counts as toxicity, cell-based. Conditions: J774.2 cells, read-out: Ratio IC50. The essentials:
as §1

Data set [9] in a line: Selectivity index, ratio of IC50 for mouse J774.2 cells to IC50 for axenic amastigote form of Leishmania infantum MCAN/ES/2001/UCM-10. It counts as toxicity. The settings on record: J774.2 cells, read-out: Ratio IC50. The method in brief:
as §2

The test system of data set [10] is Leishmania infantum. As to the kind of experiment: Antileishmanial activity against promastigote form of Leishmania infantum MCAN/ES/2001/UCM-10 after 72 hrs by haemocytometric analysis. It counts as functional, organism-based. The settings on record: Leishmania infantum, MCAN/ES/2001/UCM-10, 72 h. The method in brief: as §4
The subject of data set [11] is Leishmania infantum. Briefly: Antileishmanial activity against amastigote form of Leishmania infantum MCAN/ES/2001/UCM-10 infected in J774.2 cells after 72 hrs by haemocytometric analysis. The settings on record: Leishmania infantum, MCAN/ES/2001/UCM-10, J774.2, 72 h. It counts as functional, organism-based. The essentials: as §3
A further data set has as its system J774.2. As to the kind of experiment: Cytotoxicity against mouse J774.2 cells after 72 hrs by PI-staining based flow cytometric analysis. It counts as cell-based. The settings on record: J774.2, 72 h. The method in brief:
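J774.2 macrophages (ECACC 91051511, female BALB/c mouse tumour) treated 72 h with 100, 50, 25, 10 and 1 of compound. Propidium iodide then fluorescein diacetate each added for 10 min at 28 °C in the dark. Cells pelleted at 400g, washed in PBS and analysed by flow cytometry. Viability % vs control; IC50 by linear regression of Kc values.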

The test system of data set [12] is Leishmania braziliensis. Briefly: Antileishmanial activity against promastigote form of Leishmania braziliensis MHOM/BR/1975/M2904 assessed as empty cytoplasmic at IC25 concentration after 96 hrs by MET microscopic analysis. It counts as functional. The settings on record: MHOM/BR/75/M2904. The method in brief: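 Promastigotes at 5 × 10^5 cells/mL in MTL medium with compound at IC25 for 96 h. Ultrastructure examined by transmission electron microscopy against untreated control parasites.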

The test system of data set [13] is Leishmania braziliensis. As to the kind of experiment: Antileishmanial activity against promastigote form of Leishmania braziliensis MHOM/BR/1975/M2904 assessed as ethanol metabolite production at IC25 concentration after 96 hrs by H1-NMR analysis. It counts as functional, MHOM/BR/75/M2904. The essentials:
(§5)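 Promastigote cultures, initial 5 × 10^5 cells/mL, given the IC25 of compound; controls left untreated. Incubated 96 h at 28 °C, then centrifuged at 400g for 10 min. Excreted metabolites in the medium identified by 1H NMR spectra and compared with untreated control.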

The test system of data set [14] is Leishmania braziliensis. As to the kind of experiment: Antileishmanial activity against promastigote form of Leishmania braziliensis MHOM/BR/1975/M2904 assessed as change in alanine metabolite production at IC25 concentration after 96 hrs by H1-NMR analysis. It counts as functional, MHOM/BR/75/M2904. The essentials: as §5
The subject of data set [15] is Leishmania braziliensis. Briefly: Antileishmanial activity against promastigote form of Leishmania braziliensis MHOM/BR/1975/M2904 assessed as change in lactate metabolite production at IC25 concentration after 96 hrs by H1-NMR analysis. It counts as functional, MHOM/BR/75/M2904. The essentials: as §5
Data set [16] concerns Leishmania braziliensis. Briefly: Antileishmanial activity against promastigote form of Leishmania braziliensis MHOM/BR/1975/M2904 assessed as change in succinate metabolite production at IC25 concentration after 96 hrs by H1-NMR analysis. It counts as functional, MHOM/BR/75/M2904. The method in brief: as §5
Data set [17] can be described thus: Inhibition of promastigote form Leishmania braziliensis MHOM/BR/1975/M2904 Fe-SOD by NBT reduction assay. More on the design: species or system Leishmania braziliensis MHOM/BR/75/M2904. The method in brief:
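Promastigotes sonicated in sucrose/Tris-HCl/EDTA buffer, pH 7.8, and centrifuged. Protein precipitating at 35–85% ammonium sulphate desalted into 20 mM potassium phosphate with 1 mM EDTA, pH 7.8. Protein measured by Bradford. Fe-SOD activity read spectrophotometrically as inhibition of NBT reduction by superoxide, with compounds at 0.1–50. IC50 by linear regression of Kc values; three determinations; Newman-Keuls test vs control homogenate.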

Turning to `Br.NCCN1CCNCc2cccc(n2)CNCC1`, the half-inhibitory concentration (IC50) in [1] is 381 µM; in the data set with Leishmania braziliensis [4], 10 µM; in the data set on Leishmania braziliensis [5], 16 µM; in the data set on Leishmania braziliensis [6], 11.8 µM; with Leishmania infantum [10] it was 18.9 µM; with Leishmania infantum [11] it was 25.6 µM. In addition, the IC50 was 232 µM in the data set with J774.2 and 15.1 µM in [17]. In addition, the Ratio in data set [2] is 29; in data set [3] it was 29; in data set [7] it was 15. Besides, the selectivity ratio in data set [8] worked out at 9; in [9], 8. Moreover, in the data set with Leishmania braziliensis [12], the result was Active. Also, the Activity in the data set on Leishmania braziliensis [13] is 6%; with Leishmania braziliensis [14] it was 5%; in the data set with Leishmania braziliensis [15], 6%; in the data set on Leishmania braziliensis [16] it was 22%.
As for `Cl.c1cncc(CNCCN2CCNCc3cccc(n3)CNCC2)c1`, the concentration for half-maximal inhibition (IC50) in data set [1] turned out to be 641 µM; with Leishmania braziliensis [4], 10.3 µM; in the data set on Leishmania braziliensis [5] it was 23.9 µM; in the data set on Leishmania braziliensis [6], 23 µM; with Leishmania infantum [10] it was 18.8 µM; in the data set with Leishmania infantum [11] it was 6.3 µM. Moreover, the 50% inhibitory concentration (IC50) worked out at 468 µM in the data set with J774.2 and 9 µM in data set [17]. In addition, the values for the Ratio in data set [2], in [3] and in data set [7] were 57, 39 and 31, respectively. Also, the selectivity ratio in data set [8] was determined as 74.3; in data set [9], 29.4. Also, the outcome in the data set with Leishmania braziliensis [12] was Active. Moreover, the Activity was -59% with Leishmania braziliensis [13], 10% in the data set with Leishmania braziliensis [14], 19% with Leishmania braziliensis [15] and -47% in the data set on Leishmania braziliensis [16].
In the case of `Cl.c1ccc(CNCCN2CCNCc3cccc(n3)CNCC2)nc1`, the IC50 in [1] stood at 178 µM; in the data set on Leishmania braziliensis [4] it was 10.4 µM; in the data set on Leishmania braziliensis [5] it was 16 µM; with Leishmania braziliensis [6], 11.3 µM; in the data set with Leishmania infantum [10], 15.5 µM; in the data set with Leishmania infantum [11] it was 19.6 µM. Moreover, the figures for the 50% inhibitory concentration (IC50) (with J774.2; in data set [17]) were 254 µM and 1.3 µM, respectively. For the same molecule, the Ratio stood at 30 in [2], 32 in data set [3] and 20 in [7]. Moreover, the selectivity ratio in [8] was determined as 13; in data set [9], 10. The outcome in the data set with Leishmania braziliensis [12] was Active. In addition, the Activity in the data set with Leishmania braziliensis [13] was -71%; with Leishmania braziliensis [14], 8%; in the data set on Leishmania braziliensis [15] it was 0%; with Leishmania braziliensis [16] it was -78%.
Regarding `Cl.c1cc2nc(c1)CNCCN(CCNCc1cccc3ccccc13)CCNC2`, the IC50 in data set [1] turned out to be 408 µM; in the data set on Leishmania braziliensis [4] it was 16.6 µM; in the data set on Leishmania braziliensis [5], 24.9 µM; in the data set with Leishmania braziliensis [6], 12.3 µM; with Leishmania infantum [10] it was 21.7 µM; with Leishmania infantum [11], 17.4 µM. Besides, the IC50 stood at 365 µM in the data set with J774.2 and 16.6 µM in [17]. Moreover, the Ratio in data set [2] is 27; in data set [3], 29; in data set [7], 23. Further, the selectivity ratio in [8] was 21; in data set [9] it was 13. In addition, the result in the data set on Leishmania braziliensis [12] was Active. Further, the Activity was -6% in the data set on Leishmania braziliensis [13], 0% in the data set on Leishmania braziliensis [14], 0% with Leishmania braziliensis [15] and 2% in the data set on Leishmania braziliensis [16].

The values above are taken from ChEMBL document CHEMBL2331406, “In vitro activity of scorpiand-like azamacrocycle derivatives in promastigotes and intracellular amastigotes of Leishmania infantum and Leishmania braziliensis” (Eur J Med Chem, 2013).
